Reference: ChEMBL document CHEMBL1140992, “High throughput screening of potentially selective MMP-13 exosite inhibitors utilizing a triple-helical FRET substrate” (Bioorg Med Chem, 2009)

Columns and labels:
[1] = molecular target: Matrix metalloproteinase-9 (Homo sapiens) (UniProt P14780); assay: Inhibition recombinant MMP9 at 100 uM; set-up: scale not given: the % may be the effect or the level left
Summary of the method: (§1)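 Pro-enzyme (MMP-8 expressed in CHO-K1 cells; MMP-9 recombinant) was activated with 1 mM APMA for 1 h at 37 °C. Active enzyme concentration was determined by titration with recombinant N-TIMP-1, using Knight fSSP or NFF-3 substrate.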

[2] = molecular target: Macrophage metalloelastase (Homo sapiens) (UniProt P39900); assay: Inhibition recombinant MMP12 at 100 uM; set-up: scale not given: the % may be the effect or the level left
Sequence of Macrophage metalloelastase (Homo sapiens) (P39900 106-470 limits assumed): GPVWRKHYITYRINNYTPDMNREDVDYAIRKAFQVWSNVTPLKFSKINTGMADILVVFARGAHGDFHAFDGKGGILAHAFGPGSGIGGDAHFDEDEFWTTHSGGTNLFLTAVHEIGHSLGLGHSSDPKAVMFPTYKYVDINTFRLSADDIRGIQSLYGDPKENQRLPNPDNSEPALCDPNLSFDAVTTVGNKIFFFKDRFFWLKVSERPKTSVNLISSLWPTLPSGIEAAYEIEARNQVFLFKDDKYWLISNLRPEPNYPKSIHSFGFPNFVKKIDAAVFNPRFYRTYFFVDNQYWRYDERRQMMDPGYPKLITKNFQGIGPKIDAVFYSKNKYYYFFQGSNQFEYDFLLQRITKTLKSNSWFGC
Summary of the method: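 Recombinant MMP-12 was expressed directly in active form, with no zymogen activation step. Active concentration was determined by recombinant N-TIMP-1 titration, with Knight fSSP or NFF-3 as substrate.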

Collagenase 3 [3] = molecular target: T1, Collagenase 3 (Homo sapiens, UniProt P45452); assay: Activity of human recombinant MMP13; set-up: concentration or dose not given beside the values
Summary of the method: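 Recombinant full-length human proMMP-13, activated with 1 mM APMA for 2 h at 37 °C and active-site titrated with N-TIMP-1. Run in 1536-well format in Tris·HCl pH 7.5, 100 mM NaCl, 10 mM CaCl2, 0.05% Brij-35, 0.3% DMSO. Triple-helical FRET substrate fTHP-15 (Mca/Dnp). Stopped with EDTA after 4 h at 25 °C; fluorescence read at ex 325/em 450 nm. Dose-response in triplicate, 10-point 1:3 dilutions from 40 μM; IC50 from four-parameter sigmoidal fit.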

[4] = molecular target: T2, Interstitial collagenase (Homo sapiens) (UniProt P03956); assay: Inhibition recombinant MMP1 at 100 uM; set-up: scale not given: the % may be the effect or the level left
T2 sequence (whole entry): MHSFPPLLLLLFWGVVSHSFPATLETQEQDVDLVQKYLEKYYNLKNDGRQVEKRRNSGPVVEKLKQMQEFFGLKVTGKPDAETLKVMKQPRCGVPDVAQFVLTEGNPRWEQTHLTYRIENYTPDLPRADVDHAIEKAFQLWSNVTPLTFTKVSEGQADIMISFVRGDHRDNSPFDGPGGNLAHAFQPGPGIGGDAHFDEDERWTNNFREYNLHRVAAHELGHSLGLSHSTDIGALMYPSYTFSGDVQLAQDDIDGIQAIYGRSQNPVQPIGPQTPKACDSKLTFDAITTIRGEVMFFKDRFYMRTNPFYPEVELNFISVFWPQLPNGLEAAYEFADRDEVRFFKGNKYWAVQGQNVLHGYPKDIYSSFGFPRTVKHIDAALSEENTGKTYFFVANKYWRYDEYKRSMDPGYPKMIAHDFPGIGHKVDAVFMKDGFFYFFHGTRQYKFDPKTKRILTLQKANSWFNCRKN
Summary of the method: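 Enzyme source: proMMP-1 expressed in E. coli and refolded from inclusion bodies. Activated with 1 mM APMA plus 0.1 equiv MMP-3(Δ248-460) for 6 h at 37 °C. The MMP-3 fragment was then removed by size-exclusion chromatography. Active enzyme was quantified by titration with recombinant N-TIMP-1, using Knight fSSP or NFF-3 as substrate.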

[5] = molecular target: 72 kDa type IV collagenase (Homo sapiens) (UniProt P08253); assay: Inhibition recombinant MMP2 at 100 uM; set-up: scale not given: the % may be the effect or the level left
Sequence of 72 kDa type IV collagenase (Homo sapiens) (P08253 110-660 limits assumed): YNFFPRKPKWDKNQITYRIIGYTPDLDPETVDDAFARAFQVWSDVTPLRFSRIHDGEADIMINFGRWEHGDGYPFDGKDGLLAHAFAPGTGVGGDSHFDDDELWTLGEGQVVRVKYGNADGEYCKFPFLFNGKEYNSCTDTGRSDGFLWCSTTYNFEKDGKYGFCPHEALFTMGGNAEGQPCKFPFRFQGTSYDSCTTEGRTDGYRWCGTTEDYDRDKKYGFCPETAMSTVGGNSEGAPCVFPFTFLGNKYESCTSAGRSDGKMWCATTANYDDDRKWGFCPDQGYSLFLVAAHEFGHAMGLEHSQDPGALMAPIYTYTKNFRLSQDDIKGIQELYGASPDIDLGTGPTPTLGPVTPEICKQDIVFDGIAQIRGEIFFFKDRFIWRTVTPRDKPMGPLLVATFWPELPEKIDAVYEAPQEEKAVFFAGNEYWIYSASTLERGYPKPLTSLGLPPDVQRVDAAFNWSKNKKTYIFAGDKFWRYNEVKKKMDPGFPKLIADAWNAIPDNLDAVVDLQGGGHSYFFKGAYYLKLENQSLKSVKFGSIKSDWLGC

[6] = molecular target: Stromelysin-1 (Homo sapiens) (UniProt P08254); assay: Inhibition recombinant MMP3 at 100 uM; set-up: scale not given: the % may be the effect or the level left
Sequence of Stromelysin-1 (Homo sapiens) (P08254 100-477 limits assumed): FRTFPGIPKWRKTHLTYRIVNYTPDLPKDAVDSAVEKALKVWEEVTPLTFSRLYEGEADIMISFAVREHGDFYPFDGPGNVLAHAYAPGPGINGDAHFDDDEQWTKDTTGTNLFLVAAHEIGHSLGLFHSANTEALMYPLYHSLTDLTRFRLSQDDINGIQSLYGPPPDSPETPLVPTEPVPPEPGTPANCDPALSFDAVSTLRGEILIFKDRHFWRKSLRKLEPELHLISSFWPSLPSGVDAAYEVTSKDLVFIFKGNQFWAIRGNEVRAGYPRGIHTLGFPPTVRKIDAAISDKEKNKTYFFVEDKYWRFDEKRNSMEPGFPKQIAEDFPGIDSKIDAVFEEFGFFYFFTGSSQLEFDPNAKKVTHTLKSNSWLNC
Summary of the method: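 ProMMP-3 was expressed in E. coli and folded from inclusion bodies. It was activated with 5 μg/mL chymotrypsin at 37 °C for 2 h, and chymotrypsin was then inactivated with 2 mM diisopropylfluorophosphate. Active concentration was set by N-TIMP-1 titration, with Knight fSSP or NFF-3 as substrate.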

[7] = molecular target: Neutrophil collagenase (Homo sapiens) (UniProt P22894); assay: Inhibition recombinant MMP8 expressed in CHO-K1 cells at 100 uM; format: cell-based; set-up: scale not given: the % may be the effect or the level left; summary of the method: as §1
Sequence of Neutrophil collagenase (Homo sapiens) (P22894 101-467 limits assumed): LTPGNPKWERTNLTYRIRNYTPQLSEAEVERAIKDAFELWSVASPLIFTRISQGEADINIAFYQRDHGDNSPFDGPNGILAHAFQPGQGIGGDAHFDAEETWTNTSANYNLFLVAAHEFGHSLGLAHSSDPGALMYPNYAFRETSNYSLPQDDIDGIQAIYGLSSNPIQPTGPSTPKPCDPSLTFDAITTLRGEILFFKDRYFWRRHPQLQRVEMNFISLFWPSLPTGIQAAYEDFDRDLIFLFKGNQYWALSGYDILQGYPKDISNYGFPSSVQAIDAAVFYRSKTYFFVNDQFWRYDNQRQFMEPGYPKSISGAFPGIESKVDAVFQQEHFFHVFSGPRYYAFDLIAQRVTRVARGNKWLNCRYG

Collagenase 3 [8] = molecular target: T1, Collagenase 3; assay: Inhibition of human recombinant MMP13 expressed in Escherichia coli

Sequence of Matrix metalloproteinase-9 (Homo sapiens) (P14780 whole entry): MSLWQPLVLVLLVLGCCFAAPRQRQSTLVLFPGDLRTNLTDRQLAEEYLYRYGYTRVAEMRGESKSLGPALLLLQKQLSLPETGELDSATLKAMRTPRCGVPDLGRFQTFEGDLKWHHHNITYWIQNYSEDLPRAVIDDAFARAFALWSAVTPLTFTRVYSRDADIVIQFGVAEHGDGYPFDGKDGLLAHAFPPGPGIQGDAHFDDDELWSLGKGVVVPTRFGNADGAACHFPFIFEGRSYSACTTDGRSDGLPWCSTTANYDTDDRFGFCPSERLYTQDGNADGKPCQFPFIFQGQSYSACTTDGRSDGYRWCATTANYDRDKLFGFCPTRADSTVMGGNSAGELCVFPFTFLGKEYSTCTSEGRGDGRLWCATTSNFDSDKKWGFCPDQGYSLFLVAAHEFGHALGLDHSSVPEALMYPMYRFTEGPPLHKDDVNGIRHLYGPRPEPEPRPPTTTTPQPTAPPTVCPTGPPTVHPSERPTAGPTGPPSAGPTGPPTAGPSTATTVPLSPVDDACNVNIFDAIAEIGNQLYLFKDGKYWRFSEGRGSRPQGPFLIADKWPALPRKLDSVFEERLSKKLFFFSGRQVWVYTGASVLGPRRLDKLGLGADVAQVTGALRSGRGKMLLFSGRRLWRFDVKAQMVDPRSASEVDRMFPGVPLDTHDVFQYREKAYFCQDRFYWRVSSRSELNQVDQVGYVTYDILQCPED

CCN1C(=O)/C(=C2/Sc3ccccc3N2CCCS(=O)(=O)O)SC1=S
Activity [1]: 14% | Activity [2]: 94% | Activity (Collagenase 3 [3]): 4% | Activity [4]: 88% | Activity [5]: 80% | Activity [6]: 90% | Activity [7]: 100%

CCCCCCOc1ccc(C(CC(=O)O)C(N)=O)cc1 (stereo unspecified)
Activity [1]: 0% | Activity [2]: 0% | Activity (Collagenase 3 [3]): 15% | Activity [4]: 91% | Activity [5]: 0% | Activity [6]: 43% | Activity [7]: 10%

COc1cc(-n2nc(C)c3c2OC(N)=C(C#N)C3c2ccccc2)c(Cl)c(Br)c1O (stereo unspecified)
IC50 (Collagenase 3 [8]): > 40 µM

O=C(O)CCC(NS(=O)(=O)c1ccc(-c2ccccc2)cc1)C(=O)O (stereo unspecified)
Activity [1]: 14% | Activity [2]: 2% | Activity (Collagenase 3 [3]): 4% | Activity [4]: 25% | IC50 (Collagenase 3 [8]): 2.1 µM | Activity [5]: 7% | Activity [6]: 63% | Activity [7]: 2%

Cc1nn(-c2ccccc2)c2sc(-c3nnc(S)o3)cc12
Activity [1]: 100% | Activity [2]: 75% | Activity (Collagenase 3 [3]): 45% | Activity [4]: 68% | IC50 (Collagenase 3 [8]): 0.9 µM | Activity [5]: 100% | Activity [6]: 75% | Activity [7]: 32%

O=C(CSCc1nc(O)n[nH]1)NCCOc1cccc(Oc2ccccc2)c1
Activity [1]: 27% | Activity [2]: 33% | Activity (Collagenase 3 [3]): 35% | Activity [4]: 85% | Activity [5]: 19% | Activity [6]: 96% | Activity [7]: 34%

CCOC(=O)/C(C#N)=C1/C=Nc2ccccc2N1
Activity [1]: 99% | Activity [2]: 100% | Activity (Collagenase 3 [3]): 62% | Activity [4]: 94% | IC50 (Collagenase 3 [8]): 3.4 µM | Activity [5]: 100% | Activity [6]: 96% | Activity [7]: 80%

COC(=O)c1ccc(CSc2nc(O)c3c(-c4cccs4)csc3n2)o1
Activity [1]: 100% | Activity [2]: 92% | Activity (Collagenase 3 [3]): 42% | Activity [4]: 93% | Activity [5]: 100% | Activity [6]: 92% | Activity [7]: 94%

O=C1NC(=O)C(CCc2ccncc2)(c2ccccc2)C(=O)N1
Activity [1]: 3% | Activity [2]: 1% | Activity (Collagenase 3 [3]): 14% | Activity [4]: 27% | Activity [5]: 17% | Activity [6]: 87% | Activity [7]: 8%

C=CCN1C(=O)/C(=C2/Sc3ccccc3N2CCCS(=O)(=O)O)SC1=S
Activity [1]: 100% | Activity [2]: 100% | Activity (Collagenase 3 [3]): 36% | Activity [4]: 96% | Activity [5]: 100% | Activity [6]: 100% | Activity [7]: 100%

CCOC(=O)C1CCCN(c2nc3ccccc3nc2C(C#N)C(=O)OCC)C1 (stereo unspecified)
IC50 (Collagenase 3 [8]): 13.3 µM

COc1ccc(C2C(C(C)=O)=C(C)N=c3s/c(=C\c4cc(C)n(C)c4C)c(=O)n32)c(OC)c1 (stereo unspecified)
IC50 (Collagenase 3 [8]): > 40 µM

COc1cc(OC)cc(-c2nnc(Nc3nc4c(F)cccc4s3)o2)c1
Activity [1]: 75% | Activity [2]: 64% | Activity (Collagenase 3 [3]): 35% | Activity [4]: 96% | Activity [5]: 73% | Activity [6]: 95% | Activity [7]: 36%

O=C1NC(=O)C(CCc2ccncc2)(C2CCCCC2)C(=O)N1
Activity [1]: 27% | Activity [2]: 21% | Activity (Collagenase 3 [3]): 35% | Activity [4]: 47% | Activity [5]: 49% | Activity [6]: 96% | Activity [7]: 50%

Oc1nc(SCc2ccc(Cl)cc2)nc2c1CCC2
IC50 (Collagenase 3 [8]): 10.3 µM

COc1ccc(CSc2nc(C)cc(O)n2)cc1
Activity [1]: 66% | Activity [2]: 72% | Activity (Collagenase 3 [3]): 25% | Activity [4]: 98% | Activity [5]: 47% | Activity [6]: 97% | Activity [7]: 80%
